Data as given in the EternaBench riboswitch data.

Test system: MS2 coat protein
Test: apparent Kd, MS2 coat protein; higher = weaker binding; RNA-MaP array; FMN 200 µM where present
How it was run: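 Stalled E. coli RNA polymerase produced the designs on Illumina sequencing-chip clusters. SNAP-549-labelled MS2 coat protein was added from 0.7 or 1.5 nM, doubling to 3 µM, without and then with constant ligand, in 100 mM Tris-HCl pH 7.5, 80 mM KCl, 4 mM MgCl2, BSA, DTT, yeast tRNA and Tween-20. The apparent Kd is the median of filtered per-cluster fits of green signal normalised to red-channel RNA signal and control-cluster median Fmax.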

[1] = designed as: ON switch for flavin mononucleotide, no ligand
[2] = ligand present: flavin mononucleotide, designed as: ON switch for flavin mononucleotide
[3] = designed as: OFF switch for flavin mononucleotide, no ligand
[4] = ligand present: flavin mononucleotide, designed as: OFF switch for flavin mononucleotide

| Sequence | apparent Kd [1] | apparent Kd [2] | apparent Kd [3] | apparent Kd [4] |
| --- | --- | --- | --- | --- |
| AACCAACAUGAGGAUCACCCAUGUCAACCCAAGCGAGGAUAUCCGAGAAUAACAAUGGGAGGAGAAGGCGCGACCU | 73.4 nM | 55.6 nM | – | – |
| AACCGCGACCGGCCUGGCACGUCGAGAAGGGUACGUGACUUGCUUUACAUGAGGAUCACCCAUGUACAGGAUAUCGAAUAGCCG | – | – | 8.4 nM | 11 nM |
| AACGAAGAGGAGAAGGGUGAUGGGUCCUCAUGACCCGGAGGGCCGCGGCACAGGAUAUCCAUGUCACAUGAGGAUCACCCAUGU | 123 nM | 18.5 nM | – | – |
| AACGCACGAGAUGGCUGGGAUACUAAGGAUAUGACAUGAGGAUCACCCAUGUACGCGAUCCAUGGUCAGAAGGUAGUAAUUCGC | – | – | 37 nM | 91.2 nM |
| AACGCGUCAGGAUAUAGCGUAAUUUAGGUAGUACGACCAUACUAGAAGGGACAUGAGGAUCACCCAUGUGGGUA | – | – | 212 nM | 118 nM |
| AACGCGUCAGGAUAUGCCAUAAAUUACGUAGUACGACCAUAGUAGAAGGGACAUGAGGAUCACCCAUGUGGGUA | – | – | 177 nM | 137 nM |
| AACGGGUGGGUAGGAUAUGGCUAUGUCUCAUUGCUAGAAGGACCAGCUGCUACAUGAGGAUCACCCAUGUCGUAGUGCACCCAC | 93.2 nM | 24.5 nM | – | – |
| AACGUUCGAGGAUAUGUGGCGCUGCACAUGAGGAUCACCCAUGUGAGGACUUGCAGCAUCACAGAAGGUGACCUGC | – | – | 94 nM | 84.6 nM |
| AAGAAACAUGAGGAUCACCCAUGUAAGAUAAACACAGGAUAUGCGAAAAGAAACAAAGAAGCAGAAGGGUGAAGAA | 68.2 nM | 19.7 nM | – | – |
| AAGAAGUCAGGAUAUGCAUGGCGGGACUUGCGUCGUGGCGUGCAGAAGGGACAUGAGGAUCACCCAUGUAAAGC | – | – | 49.8 nM | 42.4 nM |
| AAGACCAGAGGAUAUCAGACGCGGCACAUGAGGAUCACCCAUGUAUUCCCGUCUGCCGACUGAGAAGGUUGGAAAG | – | – | 12.5 nM | 17 nM |
| AAGACGUAAGGAUAUAUUAUGGGACAAUGAAGGAAGAUAAAACAUGAGGAUCACCCAUGUAGAAGGUGCAAAGA | – | – | 45.9 nM | 41.5 nM |
| AAGAUCCCUGUUAGGAUAUAGAGAUCGCCUGGGUCCUAGAAGGAACAUGAGGAUCACCCAUGUGACGUAUAUGU | – | – | 100 nM | 228 nM |
| AAGCGAAAGCUAAAAUAUCUAUCAGAGGAUAUUUAUGAUACAUGAGGAUCACCCAUGUGGCACUGGGAGAAGGCUGAUAGAUAA | 11.6 nM | 6.15 nM | – | – |
| AAGCGGGUCUUCAGGGUAAUGAACAUGAGGAUCACCCAUGUGCAGGAUAUGACGGAUCCGCACCGUCAGAAGGGCACUAAGUAC | – | – | 24.6 nM | 69.9 nM |
| AAGGAGUGAGGAUAUGCUGCUCGUCACUUGCGUGAUGAGUAGCAGAAGGCACAUGAGGAUCACCCAUGUAAAAA | – | – | 41.5 nM | 49.7 nM |
| AAGGGACAUGAGGAUCACCCAUGUUCGAAAGACGAUGGAUCGCAGGAUAUCCAGUGUUAGAGAGAGGAGAAGGGUGAUCCUAUU | 36.3 nM | 27.7 nM | – | – |
| AAGUACGUAAAGAAGGCGCGGGCAACCAUUCUGCGAGGAUAUUUACAUGAGGAUCACCCAUGUGCAUGGGAUCGAGAAGAAUUG | – | – | 159 nM | 41.9 nM |
| AAGUUAUUAGGAUAUACUUGUGCGAACCAAACGUUGAUAUUACAUGAGGAUCACCCAUGUAGAAGGAAUAAAAA | – | – | 35.7 nM | 25.1 nM |
| AAGUUCUGUGAGAAGGCGCCCUUUGCGGUUGGGCGAGGAUAUCACAUGAGGAUCACCCAUGUCGGUGCAUCAGACAGCGUAUUU | – | – | 810 nM | 156 nM |
| AAGUUGACAGGAUAUACUUGGGCAACUUAUAUACUAAUAUAACAUGAGGAUCACCCAUGUAGAAGGGUCAGAAA | – | – | 54 nM | 72.5 nM |
| AAGUUUUUACAAGGAUAUCAAUUUUAUCUUAAUUCAACAUGAGGAUCACCCAUGUAACAAUGGAGUGAGAAGGUGUAAUGGCUU | 617 nM | 234 nM | – | – |
| AAUAAAAUGAUGUUACAUGAGGAUCACCCAUGUAAGUGAUGGAGAAGGUCCCACGACUUGGGCGGGAAGGAUAUUCAGAGCAUA | 16.8 nM | 10.3 nM | – | – |
| AAUAAACAUGAGGAUCACCCAUGUGGUGGCCCAUGAGGAUAUCCGUACGCAAUGCGCACAGGAGAAGGCAUAGCCA | 33.9 nM | 90.8 nM | – | – |
| AAUAACAGAGGAUAUACUAUUUUAUGUAUUUAUUAUUUUAAACAUGAGGAUCACCCAUGUAGAAGGCUGAUUGA | – | – | 29.9 nM | 28.4 nM |
| AAUAACAGAGGAUAUACUAUUUUAUGUGUUUGUUAUUUUAAACAUGAGGAUCACCCAUGUAGAAGGCUGAGUAA | – | – | 26.7 nM | 26.9 nM |
| AAUAACAGAGGAUAUACUAUUUUAUGUGUUUGUUGUUUUAAACAUGAGGAUCACCCAUGUAGAAGGCUGAGUAA | – | – | 24.3 nM | 30.4 nM |
| AAUAACAGAGGAUAUACUGUUUUAUGUGUUUAUUGUUUUGAACAUGAGGAUCACCCAUGUAGAAGGCUGAAUGA | – | – | 26.1 nM | 26.2 nM |

| Sequence | apparent Kd [1] | apparent Kd [2] | apparent Kd [3] | apparent Kd [4] |
| --- | --- | --- | --- | --- |
| AAUAGAAAGAUUAAUAUGAUUACAUGAGGAUCACCCAUGUAUAAGGAUAUCGACGUCAAUGACGUCGAGAAGGUAUACAUAAUA | – | – | 15.7 nM | 34 nM |
| AAUAUAAAGAGCUGGACCUUAAUAACAUGAGGAUCACCCAUGUAGGAUAUCAGCACGAUAAGUGCUGAGAAGGACAUCCAGCUC | – | – | 14.4 nM | 15.1 nM |
| AAUAUAAGAGCUGGUAAAUAAAUCACAUGAGGAUCACCCAUGUAGGAUAUCAGCACGAUAAGUGCUGAGAAGGACAUCCAGCUC | – | – | 13.4 nM | 14.6 nM |
| AAUAUGUUGCAGAAGGUUAUUUUUAUAACGAUCCACUUGACAUGAGGAUCACCCAUGUAAUUGUUGAAGGAUAUGCAAUAUAUU | – | – | 6.79 nM | 7.11 nM |
| AAUCCACAUGAGGAUCACCCAUGUCAGGAUAUCGCGCGCGCGUUUUCGGUCUUUCGCGCGAGAAGGGACGGCUG | – | – | 17.7 nM | 23.5 nM |
| AAUGAGCAGUAGAAGGCAUGUCUACGGACAUGAGGAUCACCCAUGUUGUGAAUCCGAAAGGAGCGUGAGGAUAUACUGCUCUAA | 85.6 nM | 18.8 nM | – | – |
| AAUGGCGUGAUAACGCUAAUUACAACAUGAGGAUCACCCAUGUAGGAUAUCCUACCGAAAUGGUAGGAGAAGGACAAGCAAUGA | – | – | 30.4 nM | 23.5 nM |
| AAUUAACAUGAGGAUCACCCAUGUGAGGAUAUGAUAUUACUUGGACAGCUAUGAUCAAUCAGAAGGCACAUCUU | – | – | 22.3 nM | 28.5 nM |
| AAUUAACUCACAGGAUAUAGCAGAGGUCGAGUGAACUUACAGGCGACUAGGCUAGAAGGGUGACCACAUGAGGAUCACCCAUGU | 834 nM | 117 nM | – | – |
| AAUUAAUUAAUUAAUAUACAUGAGGAUCACCCAUGUAAGAUCAAGGAUAUCAGCUCGAUUAGAGCUGAGAAGGUGAUCACAUGU | 357 nM | 501 nM | – | – |
| AAUUAGGUCACAGGAUAUACAACAUCCAUUGCUGUAGAAGGGUGUCACAAUCAUAUCUGACAUGAGGAUCACCCAUGUUUCCAC | 85.8 nM | 33.3 nM | – | – |
| AAUUAUUUAUGAGGAUAUUGUGGUGAAACACCACAAGAAGGCAUGAUACACAUGAGGAUCACCCAUGUGAGCCUGAUGCUUAUG | – | – | 16.7 nM | 20.1 nM |
| AAUUGACACGUAGGAUAUCGAACUAUUUUAACACGAGAAGGACGUACAUGAGGAUCACCCAUGUUUAAUGGAGUAGAUAAGUUG | – | – | 154 nM | 290 nM |
| AAUUGACACGUAGGAUAUCGAUCUAAAUUAACUCGAGAAGGACGUACAUGAGGAUCACCCAUGUUUAAUGGAGUAGAUAUGUUG | – | – | 121 nM | 398 nM |
| AAUUGGAUGCAGAAGGCAUGGACGACUCGUCACAUUAACAUGAGGAUCACCCAUGUCAAAAUACAUGAGGAUAUGCAUCCUAAA | 140 nM | 12 nM | – | – |
| AAUUGGCUCGCGCAGGAUAUGGAUCAUUCCACAUGAGGAUCACCCAUGUUAAGGAGCCUUUGCAUCCAGAAGGGUGCUGGUCUUU | 41.2 nM | 14.6 nM | – | – |
| AAUUGUAGAACAAUCACUACCAGUCAGGAUAUACAUGAGGAUCACCCAUGUCGUGUCGACAGCAUGUAGAAGGGACGGUUAUAU | – | – | 51.6 nM | 115 nM |
| AAUUUAAUACAUGAGGAUCACCCAUGUAAAUUAAUUAAGAUCAAGGAUAUCAGCUCGAAUAGAGCUGAGAAGGUGAUCACAUGU | 351 nM | 86.5 nM | – | – |
| AAUUUUUAACAGAAGGCGUUUAUAGUUAAGUUACGAGGAUAUGUAUUACAUGAGGAUCACCCAUGUUACUAGGGUAGUAUAUAA | 22.1 nM | 20.7 nM | – | – |
| ACAACAAAGUGAGGAUAUACAUAAUUCAUAACUGUAGAAGGCACAAACCUCAAUACAUGAGGAUCACCCAUGUUAUAUAUCUAA | – | – | 34.8 nM | 38.5 nM |
| ACAAGAUCAGGAUAUACAUGAGGAUCACCCAUGUUUAUCAAAAAGGGACUUUCUUAAUGUAGAAGGGAUCUUGU | – | – | 27.5 nM | 83.9 nM |
| ACAGAGGCUGACAUGAGGAUCACCCAUGUUAGAUUGUUAUGUCAGGAUAUUAUCUGGCAACCAGAUGAGAAGGGACCCUCUGUG | 22.6 nM | 7.54 nM | – | – |
| ACAGCGGCAGGAUAUGCAUGCUCCGACUUAUGCCUACAAAGACAUGAGGAUCACCCAUGUAGAAGGGCCAGCGG | – | – | 13.8 nM | 15.2 nM |
| ACAGGCUUCGAGAAGGACAUGAGGAUCACCCAUGUGCGUGUGAAGCAGCCGUGAGGCUGCAUCAUGUAGGAUAUCGGAGUCUGG | – | – | 76 nM | 504 nM |
| ACAGUCACAGUAACCUGUGGCCGUGAGGAUAUAUAUGGCUCGGAGCGGACAUGAGGAUCACCCAUGUAGAAGGCACGAACUAAA | – | – | 6.21 nM | 7.09 nM |
| ACAUAAAUUCGAGGAUAUCGGUGAUAAAGAAGACGAGAAGGCGAUUAAAGAGAGAUGGUUAUAGACAUGAGGAUCACCCAUGUA | 28.6 nM | 22.8 nM | – | – |
| ACAUACAUGACAUGACAUGAGGAUCACCCAUGUCCAUGUUACAAGGAUAUGUACAUGAAACAUGUACAGAAGGUGUAUUGGACU | – | – | 13.1 nM | 18 nM |
